ChEMBL document CHEMBL4808213, “2-(Halogenated Phenyl) acetamides and propanamides as potent TRPV1 antagonists” (Bioorg Med Chem Lett, 2021)
Activity calls are given as the source filed them. The rule behind the calls is not given here.

Target: T1, Transient receptor potential cation channel subfamily V member 1 (Homo sapiens, UniProt Q8NER1)
Experiment: Partial agonist activity at human TRPV1 expressed in CHO cells
Assay type: cell-based
Conditions: filed as partial agonist

T1 sequence (Q8NER1 whole entry): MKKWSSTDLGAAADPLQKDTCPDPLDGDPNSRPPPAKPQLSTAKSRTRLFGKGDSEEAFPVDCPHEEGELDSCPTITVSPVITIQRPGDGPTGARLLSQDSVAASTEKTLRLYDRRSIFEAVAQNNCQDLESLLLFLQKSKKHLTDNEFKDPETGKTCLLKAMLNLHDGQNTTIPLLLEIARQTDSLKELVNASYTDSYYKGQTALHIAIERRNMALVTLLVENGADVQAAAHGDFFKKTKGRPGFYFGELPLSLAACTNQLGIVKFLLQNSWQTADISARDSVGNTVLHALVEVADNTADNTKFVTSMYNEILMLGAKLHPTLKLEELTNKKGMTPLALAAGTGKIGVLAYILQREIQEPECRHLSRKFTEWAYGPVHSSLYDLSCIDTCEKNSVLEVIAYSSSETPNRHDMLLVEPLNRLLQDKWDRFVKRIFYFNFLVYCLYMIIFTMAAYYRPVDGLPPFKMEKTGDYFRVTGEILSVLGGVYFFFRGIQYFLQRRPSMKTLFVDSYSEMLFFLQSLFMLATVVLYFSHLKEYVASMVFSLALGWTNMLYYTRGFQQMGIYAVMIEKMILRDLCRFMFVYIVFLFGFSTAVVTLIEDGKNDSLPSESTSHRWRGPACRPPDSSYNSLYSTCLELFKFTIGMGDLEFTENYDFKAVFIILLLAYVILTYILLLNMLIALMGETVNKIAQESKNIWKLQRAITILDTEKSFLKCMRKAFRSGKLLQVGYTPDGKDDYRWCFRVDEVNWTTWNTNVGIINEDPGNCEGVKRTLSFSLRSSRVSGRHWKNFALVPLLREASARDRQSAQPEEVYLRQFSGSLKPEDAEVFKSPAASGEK

Activity | Structure (SMILES)
Active | O=C(Cc1ccc(F)cc1)NCc1cc(C(F)(F)F)nn1-c1cccc(Cl)c1
Active | CC(C(=O)NCc1cc(C(F)(F)F)nn1-c1cccc(Cl)c1)c1cccc(Cl)c1 (configuration not stated)
Active | CC1CCN(c2nc(C(F)(F)F)ccc2CNC(=O)C(C)c2ccc(Cl)cc2)CC1 (configuration not stated)
Active | CC(C)(C)c1cc(CNC(=O)Cc2ccc(F)cc2F)n(-c2cccc(Cl)c2)n1
Active | CC(C(=O)NCc1cc(C(F)(F)F)nn1-c1cccc(Cl)c1)c1ccc(F)c(F)c1 (configuration not stated)
Active | CC(C(=O)NCc1cc(C(F)(F)F)nn1-c1cccc(Cl)c1)c1ccc(Cl)cc1 (configuration not stated)
Active | CC(C)(C)c1cc(CNC(=O)Cc2ccccc2F)n(-c2cccc(Cl)c2)n1
Active | CC(C)(C)c1cc(CNC(=O)Cc2ccc(Cl)c(F)c2)n(-c2cccc(Cl)c2)n1
Active | CC1CCN(c2nc(C(F)(F)F)ccc2CNC(=O)C(C)c2ccc(Cl)c(F)c2)CC1 (configuration not stated)
Active | CC1CCN(c2nc(C(F)(F)F)ccc2CNC(=O)Cc2ccc(F)c(F)c2)CC1
Active | CC1CCN(c2nc(C(F)(F)F)ccc2CNC(=O)Cc2ccc(Cl)c(F)c2)CC1
Active | CC(C(=O)NCc1cc(C(C)(C)C)nn1-c1cccc(Cl)c1)c1ccccc1Cl (configuration not stated)
Active | CC(C(=O)NCc1cc(C(C)(C)C)nn1-c1cccc(Cl)c1)c1cc(F)ccc1F (configuration not stated)
Active | CC(C(=O)NCc1cc(C(C)(C)C)nn1-c1cccc(Cl)c1)c1c(F)cccc1F (configuration not stated)
Active | CC(C(=O)NCc1cc(C(F)(F)F)nn1-c1cccc(Cl)c1)c1ccc(F)cc1F (configuration not stated)
Active | CC(C(=O)NCc1cc(C(F)(F)F)nn1-c1cccc(Cl)c1)c1cccc(F)c1 (configuration not stated)
Active | CC1CCN(c2nc(C(F)(F)F)ccc2CNC(=O)C(C)c2ccc(F)cc2F)CC1 (configuration not stated)
Active | CC(C(=O)NCc1cc(C(F)(F)F)nn1-c1cccc(Cl)c1)c1cc(F)cc(F)c1 (configuration not stated)
Active | CC(C)(C)c1cc(CNC(=O)Cc2cc(F)ccc2F)n(-c2cccc(Cl)c2)n1
Active | CC(C(=O)NCc1cc(C(C)(C)C)nn1-c1cccc(Cl)c1)c1cccc(F)c1F (configuration not stated)
Active | CC(C)(C)c1cc(CNC(=O)Cc2ccc(Cl)c(Cl)c2)n(-c2cccc(Cl)c2)n1
Active | CC1CCN(c2nc(C(F)(F)F)ccc2CNC(=O)C(C)c2ccc(Cl)c(Cl)c2)CC1 (configuration not stated)
Active | CC(C(=O)NCc1cc(C(C)(C)C)nn1-c1cccc(Cl)c1)c1cccc(Cl)c1Cl (configuration not stated)
Active | CC(C)(C)c1cc(CNC(=O)Cc2cc(F)cc(F)c2)n(-c2cccc(Cl)c2)n1
Active | O=C(Cc1ccc(F)c(F)c1)NCc1cc(C(F)(F)F)nn1-c1cccc(Cl)c1
Active | CC(C(=O)NCc1cc(C(F)(F)F)nn1-c1cccc(Cl)c1)c1ccc(F)cc1 (configuration not stated)

System: Mus musculus
Experiment: Analgesic activity in mouse model of formalin-induced paw edema assessed as induction of hyperthermia at 10 mg/kg, ip
Assay type: functional, organism-based
Conditions: not given
Outline: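 Mice received 10 mg/kg intraperitoneally, and body temperature was then measured to check for hyperthermia.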

Structure (SMILES) | Activity
CC(C)(C)c1cc(CNC(=O)Cc2cccc(F)c2F)n(-c2cccc(Cl)c2)n1 | inactive

Target: T1, Transient receptor potential cation channel subfamily V member 1
Experiment: Antagonist activity at human TRPV1 expressed in CHO cells assessed as inhibition of capsaicin-induced TRPV1 activation by FLIPR method
Assay type: cell-based
Conditions: not given

Ki [µM] | Structure (SMILES)
0.0049 | CC1CCN(c2nc(C(F)(F)F)ccc2CNC(=O)Cc2cccc(Cl)c2Cl)CC1
0.0388 | O=C(Cc1ccc(F)cc1Cl)NCc1cc(C(F)(F)F)nn1-c1cccc(Cl)c1
0.0433 | O=C(Cc1ccc(F)cc1F)NCc1cc(C(F)(F)F)nn1-c1cccc(Cl)c1
0.0063 | O=C(Cc1ccc(Cl)cc1)NCc1cc(C(F)(F)F)nn1-c1cccc(Cl)c1
0.046 | CC1CCN(c2nc(C(F)(F)F)ccc2CNC(=O)Cc2ccc(Cl)cc2Cl)CC1
0.0137 | O=C(Cc1cc(F)cc(F)c1)NCc1cc(C(F)(F)F)nn1-c1cccc(Cl)c1
0.0069 | CC(C)(C)c1cc(CNC(=O)Cc2cccc(F)c2F)n(-c2cccc(Cl)c2)n1
0.0589 | O=C(Cc1cc(F)ccc1F)NCc1cc(C(F)(F)F)nn1-c1cccc(Cl)c1
0.0142 | CC1CCN(c2nc(C(F)(F)F)ccc2CNC(=O)Cc2ccc(F)cc2Cl)CC1
0.0199 | CC(C)(C)c1cc(CNC(=O)Cc2ccc(F)cc2Cl)n(-c2cccc(Cl)c2)n1
0.0003 | CC1CCN(c2nc(C(F)(F)F)ccc2CNC(=O)[C@@H](C)c2ccc(NS(C)(=O)=O)c(F)c2)CC1 (racemic)
0.0038 | O=C(Cc1ccc(Cl)c(Cl)c1)NCc1cc(C(F)(F)F)nn1-c1cccc(Cl)c1
0.0209 | O=C(Cc1ccc(Cl)c(F)c1)NCc1cc(C(F)(F)F)nn1-c1cccc(Cl)c1
0.0098 | CC1CCN(c2nc(C(F)(F)F)ccc2CNC(=O)Cc2ccc(F)c(C(F)(F)F)c2)CC1
0.0397 | CC1CCN(c2nc(C(F)(F)F)ccc2CNC(=O)Cc2c(Cl)cccc2Cl)CC1
0.0061 | CC1CCN(c2nc(C(F)(F)F)ccc2CNC(=O)Cc2cccc(Cl)c2)CC1
0.019 | CC(C)(C)c1cc(CNC(=O)Cc2c(F)cccc2Cl)n(-c2cccc(Cl)c2)n1
0.0115 | O=C(Cc1cccc(F)c1F)NCc1cc(C(F)(F)F)nn1-c1cccc(Cl)c1
0.0167 | CC(C)(C)c1cc(CNC(=O)Cc2ccc(Cl)cc2Cl)n(-c2cccc(Cl)c2)n1
0.0026 | CC1CCN(c2nc(C(F)(F)F)ccc2CNC(=O)Cc2c(F)cccc2Cl)CC1
0.0226 | O=C(Cc1cccc(Cl)c1Cl)NCc1cc(C(F)(F)F)nn1-c1cccc(Cl)c1

Structure (SMILES) | Ki [µM]
C[C@H](C(=O)NCc1cc(C(C)(C)C)nn1-c1cccc(Cl)c1)c1ccc(NS(C)(=O)=O)c(F)c1 | 0.0003

Target: T1, Transient receptor potential cation channel subfamily V member 1
Experiment: Agonist activity at human TRPV1 expressed in CHO cells
Assay type: cell-based
Conditions: filed as agonist

Activity | Structure (SMILES)
Active | CC(C(=O)NCc1cc(C(C)(C)C)nn1-c1cccc(Cl)c1)c1ccc(F)cc1F (configuration not stated)
Active | CC(C)(C)c1cc(CNC(=O)Cc2ccc(F)c(F)c2)n(-c2cccc(Cl)c2)n1
Active | CC1CCN(c2nc(C(F)(F)F)ccc2CNC(=O)C(C)c2ccc(F)c(F)c2)CC1 (configuration not stated)
Active | CC(C)(C)c1cc(CNC(=O)Cc2ccc(F)cc2)n(-c2cccc(Cl)c2)n1
Active | CC(C)(C)c1cc(CNC(=O)Cc2ccc(Cl)cc2)n(-c2cccc(Cl)c2)n1
Active | CC(C)(C)c1cc(CNC(=O)Cc2ccc(F)c(Cl)c2)n(-c2cccc(Cl)c2)n1
Active | CC(C(=O)NCc1cc(C(C)(C)C)nn1-c1cccc(Cl)c1)c1cc(F)cc(F)c1 (configuration not stated)
Active | CC(C(=O)NCc1cc(C(C)(C)C)nn1-c1cccc(Cl)c1)c1cccc(F)c1 (configuration not stated)
Active | CC1CCN(c2nc(C(F)(F)F)ccc2CNC(=O)Cc2ccc(F)cc2F)CC1
Active | CC1CCN(c2nc(C(F)(F)F)ccc2CNC(=O)C(C)c2cccc(F)c2)CC1 (configuration not stated)
Active | CC(C(=O)NCc1cc(C(C)(C)C)nn1-c1cccc(Cl)c1)c1ccc(F)c(F)c1 (configuration not stated)
Active | CC(C(=O)NCc1cc(C(C)(C)C)nn1-c1cccc(Cl)c1)c1ccc(F)cc1 (configuration not stated)
Active | CC(C(=O)NCc1cc(C(C)(C)C)nn1-c1cccc(Cl)c1)c1ccc(Cl)cc1Cl (configuration not stated)
Active | CC(C(=O)NCc1cc(C(C)(C)C)nn1-c1cccc(Cl)c1)c1ccccc1F (configuration not stated)
Active | CC(C)(C)c1cc(CNC(=O)Cc2cccc(Cl)c2)n(-c2cccc(Cl)c2)n1
Active | CC1CCN(c2nc(C(F)(F)F)ccc2CNC(=O)C(C)c2ccc(F)cc2)CC1 (configuration not stated)
Active | CC(C)(C)c1cc(CNC(=O)Cc2cccc(F)c2)n(-c2cccc(Cl)c2)n1
Active | CC1CCN(c2nc(C(F)(F)F)ccc2CNC(=O)Cc2ccc(F)cc2)CC1
Active | CC(C(=O)NCc1cc(C(C)(C)C)nn1-c1cccc(Cl)c1)c1ccc(Cl)cc1 (configuration not stated)
Active | CC1CCN(c2nc(C(F)(F)F)ccc2CNC(=O)C(C)c2ccc(F)cc2Cl)CC1 (configuration not stated)
Active | CC(C(=O)NCc1cc(C(C)(C)C)nn1-c1cccc(Cl)c1)c1cccc(Cl)c1 (configuration not stated)
Active | CC(C(=O)NCc1cc(C(C)(C)C)nn1-c1cccc(Cl)c1)c1ccc(F)c(Cl)c1 (configuration not stated)
Active | CC(C(=O)NCc1cc(C(C)(C)C)nn1-c1cccc(Cl)c1)c1ccc(Cl)c(Cl)c1 (configuration not stated)
Active | CC1CCN(c2nc(C(F)(F)F)ccc2CNC(=O)Cc2ccc(Cl)cc2)CC1
Active | CC(C(=O)NCc1cc(C(C)(C)C)nn1-c1cccc(Cl)c1)c1ccc(Cl)c(F)c1 (configuration not stated)

System: Mus musculus
Experiment: Analgesic activity in ip dosed mouse model of formalin-induced paw edema
Assay type: functional, organism-based
Conditions: not given
Outline: (§1)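 Formalin test in mice, with antagonist given by intraperitoneal injection before testing. Nociceptive behaviour was scored separately in the 1st and 2nd phases. Several doses were tested, and ED50 for each phase was derived from the dose-response.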

Structure (SMILES) | Activity
CC1CCN(c2nc(C(F)(F)F)ccc2CNC(=O)Cc2c(F)cccc2Cl)CC1 | inactive

System: Mus musculus
Experiment: Analgesic activity in ip dosed mouse model of formalin-induced paw edema assessed as reduction in pain behaviour by measuring effective dose in 1st phase
Assay type: functional
Conditions: not given
Outline: as §1

Structure (SMILES) | ED50 [mg/kg]
CC(C)(C)c1cc(CNC(=O)Cc2cccc(F)c2F)n(-c2cccc(Cl)c2)n1 | 50.5

System: Mus musculus
Experiment: Analgesic activity in ip dosed mouse model of formalin-induced paw edema assessed as reduction in pain behaviour by measuring effective dose in 2nd phase
Assay type: functional
Conditions: not given
Outline: as §1

Structure (SMILES) | ED50 [mg/kg]
CC(C)(C)c1cc(CNC(=O)Cc2cccc(F)c2F)n(-c2cccc(Cl)c2)n1 | 29.5
